Measured values as given in ChEMBL document CHEMBL1136251, “Synthesis and biological evaluation of menthol-based derivatives as inhibitors of plasminogen activator inhibitor-1 (PAI-1)” (Bioorg Med Chem Lett, 2003).

Assays:
[1] = target: T1, Plasminogen activator inhibitor 1 (Homo sapiens, UniProt P05121); experiment: Plasminogen Activator Inhibitor-1 (PAI-1) activity was determined by inhibition of Urokinase-type plasminogen activator using primary assay
Procedure, shortened: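 Human recombinant PAI-1 (6 nM) preincubated with compound for 2 min at room temperature in 50 mM Tris-HCl, 150 mM NaCl, 2.5 mM CaCl2, 0.1% PEG 6000, pH 7.5. Human kidney urokinase (0.0175 units/mL) added for a further 2 min, then chromogenic substrate S2444. Rate of absorbance change read at 405 nm. Controls with uPA alone and uPA plus PAI-1 on each plate. IC50 taken from dose-response curve fit.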

[2] = Bioavailability in rat (cannulated) (dose 2 mg/kg); type: ADME, organism-based; settings: in vivo
Procedure, shortened: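 Given intravenously and orally at 2 mg/kg to cannulated conscious rats. Vehicle: 94% PEG/2% 0.1HCl/4% EtOH solution.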

[3] = target: T1, Plasminogen activator inhibitor 1; experiment: Plasminogen Activator Inhibitor-1 (PAI-1) activity was determined using plasma clot lysis assay; type: functional, cell-free
Procedure, shortened: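 Pooled human plasma diluted 1:3 in 150 mM NaCl, 2 mM CaCl2, 20 mM Hepes, pH 7.4. Clotting started with human thrombin (30 nM), with exogenous human tPA (4 nM) present. Lysis followed at 37 °C by absorbance at 405 nm.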

T1 sequence (P05121 whole entry): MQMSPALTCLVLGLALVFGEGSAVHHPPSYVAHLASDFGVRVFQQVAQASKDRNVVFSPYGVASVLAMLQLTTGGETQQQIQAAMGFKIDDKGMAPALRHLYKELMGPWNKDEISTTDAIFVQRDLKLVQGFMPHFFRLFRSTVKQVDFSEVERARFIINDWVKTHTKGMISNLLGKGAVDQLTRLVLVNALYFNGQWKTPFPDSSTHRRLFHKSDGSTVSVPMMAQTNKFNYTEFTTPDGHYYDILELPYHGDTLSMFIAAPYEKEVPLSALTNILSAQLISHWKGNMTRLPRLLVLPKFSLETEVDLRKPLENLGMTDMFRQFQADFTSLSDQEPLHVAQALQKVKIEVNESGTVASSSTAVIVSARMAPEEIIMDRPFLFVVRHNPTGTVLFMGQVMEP

Row | IC50 [1] [nM] | bioavailability [2] [%] | IC50 [3] [nM] | SMILES
1 | > 15000 | – | – | COc1cc(C(=O)O)c2c(c1C)OC(=O)c1c(C)cc(O)c(CN3CCC(NC(=O)CO[C@@H]4C[C@H](C)CC[C@H]4C(C)C)CC3)c1O2
2 | 710 | – | – | CC(C)[C@@H]1CC[C@@H](C)C[C@H]1OCC(=O)NCc1ccc(NCc2c(F)cccc2Oc2c(O)cccc2C(=O)O)cc1
3 | 1400 | – | – | COc1ccc(Oc2cccc(F)c2CNc2ccc(CNC(=O)CO[C@@H]3C[C@H](C)CC[C@H]3C(C)C)cc2)c(C(=O)O)c1
4 | 2900 | – | – | CC(C)[C@@H]1CC[C@@H](C)C[C@H]1OCC(=O)Nc1cc(N2CC(C(=O)O)C2)ccc1[N+](=O)[O-]
5 | 400 | < 10 | 100 | CC(C)[C@@H]1CC[C@@H](C)C[C@H]1OCC(=O)Nc1cc(Oc2cccc(C(=O)O)c2)ccc1[N+](=O)[O-]
6 | 1800 | – | – | COc1cc(C(=O)O)c(Oc2c(CNc3ccc(CNC(=O)CO[C@@H]4C[C@H](C)CC[C@H]4C(C)C)cc3)c(O)cc(C)c2C(=O)O)c(O)c1C
7 | 1400 | – | – | COc1ccc(Oc2ccccc2CNc2ccc(CNC(=O)CO[C@@H]3C[C@H](C)CC[C@H]3C(C)C)cc2)c(C(=O)O)c1
8 | 710 | – | – | CC(C)[C@@H]1CC[C@@H](C)C[C@H]1OCC(=O)NCc1ccc(NCc2cc([N+](=O)[O-])ccc2Oc2ccccc2C(=O)O)cc1
9 | 600 | – | – | COc1cc(C(=O)O)c(Oc2c(CNc3ccc(CNC(=O)CO[C@@H]4C[C@H](C)CC[C@H]4C(C)C)cc3)c(O)cc(C)c2C(N)=O)c(O)c1C
10 | 7800 | – | – | CC(C)[C@@H]1CC[C@@H](C)C[C@H]1OCC(=O)NCc1ccc(NCc2cccc(C(=O)O)c2)cc1
11 | 1100 | – | – | COc1cc(C(=O)O)c2c(c1C)OC(=O)c1c(C)cc(O)c(CNc3ccc(NC(=O)CO[C@@H]4C[C@H](C)CC[C@H]4C(C)C)cc3)c1O2
12 | 2600 | – | – | CC(C)[C@@H]1CC[C@@H](C)C[C@H]1OCC(=O)Nc1cc(Oc2ccc(C(=O)O)cn2)ccc1[N+](=O)[O-]
13 | 380 | 24 | 10 | CC(C)[C@@H]1CC[C@@H](C)C[C@H]1OCC(=O)Nc1cc(Oc2ccc(C(=O)O)cc2)ccc1[N+](=O)[O-]
14 | 2200 | – | – | CC(C)[C@@H]1CC[C@@H](C)C[C@H]1OCC(=O)Nc1cc(N2CCCC2C(=O)O)ccc1[N+](=O)[O-] (some centres undefined)
15 | 890 | – | – | CC(C)[C@@H]1CC[C@@H](C)C[C@H]1OCC(=O)Nc1cc(N2CCCC(C(=O)O)C2)ccc1[N+](=O)[O-] (some centres undefined)
16 | 3200 | – | – | CC(C)[C@@H]1CC[C@@H](C)C[C@H]1OCC(=O)NCc1ccc(NCc2ccc(C(=O)O)cc2)cc1
17 | 700 | – | – | COc1cccc(CNc2ccc(CNC(=O)CO[C@@H]3C[C@H](C)CC[C@H]3C(C)C)cc2)c1Oc1ccc(N)cc1C(=O)O

Row | IC50 [1] [nM] | bioavailability [2] [%] | IC50 [3] [nM] | SMILES
18 | > 15000 | – | – | CC(C)[C@@H]1CC[C@@H](C)C[C@H]1OCC(=O)NCc1ccc(NCc2ccccc2Oc2ccccc2)cc1
19 | 900 | – | – | CC(C)[C@@H]1CC[C@@H](C)C[C@H]1OCC(=O)Nc1cc(N[C@H]2CC[C@@H](C(=O)O)CC2)ccc1[N+](=O)[O-]
20 | 2600 | – | – | CC(C)[C@@H]1CC[C@@H](C)C[C@H]1OCC(=O)NCc1ccc(NCc2cc([N+](=O)[O-])ccc2Oc2cc(Oc3ccccc3)ccc2C(=O)O)cc1
21 | 1100 | – | – | CC(C)[C@@H]1CC[C@@H](C)C[C@H]1OCC(=O)Nc1cc(N[C@H]2CC[C@H](C(=O)O)CC2)ccc1[N+](=O)[O-]
22 | > 15000 | – | – | CC(C)[C@@H]1CC[C@@H](C)C[C@H]1OCC(=O)NCc1ccc(NCc2ccccc2S(=O)(=O)O)cc1
23 | 1400 | – | – | COc1cc(C(=O)O)c2c(c1C)OC(=O)c1c(C)cc(O)c(CNc3cccc(CNC(=O)CO[C@@H]4C[C@H](C)CC[C@H]4C(C)C)c3)c1O2
24 | 940 | < 10 | 10 | CC(C)[C@@H]1CC[C@@H](C)C[C@H]1OCC(=O)Nc1cc(N2CCC(C(=O)O)CC2)ccc1[N+](=O)[O-]
25 | 2900 | – | – | CC(C)[C@@H]1CC[C@@H](C)C[C@H]1OCC(=O)Nc1cc(N2CCCCC2C(=O)O)ccc1[N+](=O)[O-] (some centres undefined)
26 | 500 | – | – | COc1cccc(CNc2ccc(CNC(=O)CO[C@@H]3C[C@H](C)CC[C@H]3C(C)C)cc2)c1Oc1ncccc1C(=O)O
27 | 530 | – | – | COc1cc(C(=O)O)c2c(c1C)OC(=O)c1c(C)cc(O)c(CNc3ccc(NC(=O)CO[C@@H]4C[C@H](C)CC[C@H]4C(C)C)nc3)c1O2
28 | > 15000 | – | – | CC(C)[C@@H]1CC[C@@H](C)C[C@H]1OCC(=O)NCc1ccc(NCc2ccccc2)cc1
29 | 1200 | 94 | 100 | COc1cccc(CNc2ccc(CNC(=O)CO[C@@H]3C[C@H](C)CC[C@H]3C(C)C)cc2)c1Oc1ccc([N+](=O)[O-])cc1C(=O)O
30 | > 15000 | – | – | CC(C)[C@@H]1CC[C@@H](C)C[C@H]1OCC(=O)NCc1ccc(NCc2ccncc2)cc1
31 | 3900 | – | – | COc1cc(C(=O)O)c2c(c1C)OC(=O)c1c(C)cc(O)c(CNc3ccc(CCNC(=O)CO[C@@H]4C[C@H](C)CC[C@H]4C(C)C)cc3)c1O2
32 | 2700 | – | – | CC(C)[C@@H]1CC[C@@H](C)C[C@H]1OCC(=O)NCc1ccc(NCc2cc([N+](=O)[O-])ccc2O)cc1
33 | 5000 | – | – | CCCN(Cc1ccc(NCc2c(O)cc(C)c3c2Oc2c(C(=O)O)cc(OC)c(C)c2OC3=O)cc1)C(=O)CO[C@@H]1C[C@H](C)CC[C@H]1C(C)C
34 | 1400 | 23 | 100 | COc1cc(C(=O)O)c2c(c1C)OC(=O)c1c(C)cc(O)c(CNc3ccc(CNC(=O)CO[C@@H]4C[C@H](C)CC[C@H]4C(C)C)cc3)c1O2
